Test results taken from ChEMBL document CHEMBL1165950, “Design and synthesis of new potent anticancer pyrazoles with high FLT3 kinase inhibitory selectivity” (Bioorg Med Chem, 2010).

Key:
Type in all cases: functional
DU-145 = assay: Cytotoxicity against human DU145 cells assessed as cell growth at 0.001 uM after 48 hrs by sulforhodamine B assay; conditions: DU-145, 48 h, read-out: Activity
CAKI-1 = assay: Cytotoxicity against human Caki1 cells assessed as cell growth at 100 nM after 48 hrs by sulforhodamine B assay; conditions: CAKI-1, 48 h, read-out: Activity
T47D [1] = assay: Cytotoxicity against human T47D cells assessed as cell growth at 100 nM after 48 hrs by sulforhodamine B assay; conditions: read-out: Activity
MOLT-4 [2] = assay: Cytotoxicity against human MOLT4 cells assessed as cell growth at 1 uM after 48 hrs by sulforhodamine B assay; conditions: MOLT-4, 48 h, read-out: Activity
EKVX [3] = assay: Cytotoxicity against human EKVX cells assessed as cell growth at 1 uM after 48 hrs by sulforhodamine B assay; conditions: read-out: Activity
786-0 = assay: Cytotoxicity against human 786-0 cells assessed as cell growth at 10 uM; conditions: read-out: Activity
Summary of the method: (§1)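 Single-dose NCI-60 screen at 10 µM. Cells were grown in RPMI 1640 with 5% FBS and 2 mM L-glutamine, then treated for 48 h at 37 °C. Protein was measured by SRB staining with absorbance at 515 nm. Percentage growth was recorded, and inhibition percentage was calculated as 100 minus growth percentage.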

[4] = Cytotoxicity against human Hs 578T cells assessed as cell growth at 10 uM; conditions: read-out: Activity; summary of the method: as §1
T47D [5] = assay: Cytotoxicity against human T47D cells assessed as cell growth at 10 uM; conditions: read-out: Activity
Summary of the method: (§2)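 NCI-60 screen: cells grown in RPMI 1640 with 5% FBS and 2 mM L-glutamine, plated at 5000–40,000 cells/well according to doubling time, and preincubated 24 h at 37 °C, 5% CO2. The single 10 µM dose (DMSO stock) was added, then incubated 48 h. Cells were TCA-fixed and stained with 0.4% SRB, read at 515 nm, and growth % calculated against time-zero and control plates.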

MOLT-4 [6] = assay: Cytotoxicity against human MOLT4 cells assessed as cell growth at 0.001 uM after 48 hrs by sulforhodamine B assay; conditions: MOLT-4, 48 h, read-out: Activity
COLO 205 = assay: Cytotoxicity against human COLO205 cells assessed as cell growth at 1 uM after 48 hrs by sulforhodamine B assay; conditions: COLO 205, 48 h, read-out: Activity
Summary of the method: (§3)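 NCI-60 five-dose screen. Cells were grown in RPMI 1640 with 5% FBS and 2 mM L-glutamine, plated at 5000–40,000 cells/well and preincubated for 24 h. Time-zero plates were TCA-fixed. DMSO-solubilized drug was added at five concentrations (10-fold or ½-log serial dilutions) for 48 h at 37 °C, 5% CO2. Cells were TCA-fixed, stained with 0.4% SRB and read at 515 nm. Percent growth used time-zero, control and test absorbances.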

HT-29 [7] = assay: Cytotoxicity against human HT-29 cells assessed as cell growth at 1 uM after 48 hrs by sulforhodamine B assay; conditions: HT-29, 48 h, read-out: Activity
SW-620 = assay: Cytotoxicity against human SW620 cells assessed as cell growth at 1 uM after 48 hrs by sulforhodamine B assay; conditions: SW-620, 48 h, read-out: Activity
U-251 = assay: Cytotoxicity against human U251 cells assessed as cell growth at 1 uM after 48 hrs by sulforhodamine B assay; conditions: U-251, 48 h, read-out: Activity
M14 = assay: Cytotoxicity against human M14 cells assessed as cell growth at 0.01 uM after 48 hrs by sulforhodamine B assay; conditions: M14, 48 h, read-out: Activity
OVCAR-4 = assay: Cytotoxicity against human OVCAR4 cells assessed as cell growth at 0.01 uM after 48 hrs by sulforhodamine B assay; conditions: OVCAR-4, 48 h, read-out: Activity
TK-10 = assay: Cytotoxicity against human TK10 cells assessed as cell growth at 0.01 uM after 48 hrs by sulforhodamine B assay; conditions: TK-10, 48 h, read-out: Activity
NCI-H23 = assay: Cytotoxicity against human NCI-H23 cells assessed as cell growth at 0.001 uM after 48 hrs by sulforhodamine B assay; conditions: NCI-H23, 48 h, read-out: Activity
HCT-15 = assay: Cytotoxicity against human HCT15 cells assessed as cell growth at 0.001 uM after 48 hrs by sulforhodamine B assay; conditions: HCT-15, 48 h, read-out: Activity
OVCAR-8 = assay: Cytotoxicity against human OVCAR8 cells assessed as cell growth at 0.001 uM after 48 hrs by sulforhodamine B assay; conditions: OVCAR-8, 48 h, read-out: Activity
PC-3 = assay: Cytotoxicity against human PC3 cells assessed as cell growth at 0.001 uM after 48 hrs by sulforhodamine B assay; conditions: PC-3, 48 h, read-out: Activity
HCT-116 = assay: Growth inhibition of human HCT116 cells after 48 hrs by sulforhodamine B assay; conditions: HCT-116, 48 h; for CC50: read-out: LC50 (the source's name)
Summary of the method: (§4)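 NCI 60-cell screen, five-dose mode. Cells grown in RPMI 1640 with 5% FBS and 2 mM L-glutamine and plated at 5000-40,000 cells/well according to doubling time. After 24 h preincubation, a Tz plate was TCA-fixed. Five concentrations (10-fold or 1/2 log dilutions) were applied for 48 h at 37 °C. SRB staining read at 515 nm. IC50 taken from [(Ti-Tz)/(C-Tz)]×100 = 50.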

SF-539 = assay: Growth inhibition of human SF539 cells after 48 hrs by sulforhodamine B assay; conditions: SF-539, 48 h; for CC50: read-out: LC50 (the source's name); summary of the method: as §4
OVCAR-3 = assay: Growth inhibition of human OVCAR-3 cells after 48 hrs by sulforhodamine B assay; conditions: OVCAR-3, 48 h; for CC50: read-out: LC50 (the source's name); summary of the method: as §4
[8] = Cytotoxicity against human Hs 578T cells assessed as cell growth at 0.01 uM after 48 hrs by sulforhodamine B assay; conditions: read-out: Activity
CCRF-CEM = assay: Cytotoxicity against human CCRF-CEM cells assessed as cell growth at 100 nM after 48 hrs by sulforhodamine B assay; conditions: read-out: Activity; summary of the method: as §3
EKVX [9] = assay: Cytotoxicity against human EKVX cells assessed as cell growth at 100 nM after 48 hrs by sulforhodamine B assay; conditions: read-out: Activity
ACHN = assay: Growth inhibition of human ACHN cells after 48 hrs by sulforhodamine B assay
Summary of the method: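 NCI five-dose SRB assay in RPMI 1640 with 5% FBS and 2 mM L-glutamine. Cells were preincubated 24 h, then exposed 48 h at 37 °C to five concentrations (10-fold or half-log serial dilutions from DMSO stocks). TCA fixation, SRB staining, and absorbance at 515 nm followed. IC50 was taken where [(Ti−Tz)/(C−Tz)]×100 = 50, with Tz as time-zero cell density.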

SR = assay: Cytotoxicity against human SR cells assessed as cell growth at 10 uM; conditions: read-out: Activity; summary of the method: as §2
A498 = assay: Cytotoxicity against human A498 cells assessed as cell growth at 1 uM after 48 hrs by sulforhodamine B assay; conditions: A498, 48 h, read-out: Activity; summary of the method: as §3
HT-29 [10] = assay: Cytotoxicity against human HT-29 cells assessed as cell growth at 10 uM; conditions: read-out: Activity; summary of the method: as §1

Compound	growth at 0.001 µM (DU-145) [%]	growth at 0.1 µM (CAKI-1) [%]	growth at 0.1 µM (T47D [1]) [%]	growth at 1 µM (MOLT-4 [2]) [%]	growth at 1 µM (EKVX [3]) [%]	growth at 10 µM (786-0) [%]	growth at 10 µM [4] [%]	growth at 10 µM (T47D [5]) [%]	growth at 0.001 µM (MOLT-4 [6]) [%]	growth at 1 µM (COLO 205) [%]	growth at 1 µM (HT-29 [7]) [%]	growth at 1 µM (SW-620) [%]	growth at 1 µM (U-251) [%]	growth at 0.01 µM (M14) [%]	growth at 0.01 µM (OVCAR-4) [%]	growth at 0.01 µM (TK-10) [%]	growth at 0.001 µM (NCI-H23) [%]	growth at 0.001 µM (HCT-15) [%]	growth at 0.001 µM (OVCAR-8) [%]	growth at 0.001 µM (PC-3) [%]	further results
COc1cc(C)cc(-c2c(-c3ccnc(-c4ccc(N(C)C)cc4)c3)cnn2CC#N)c1	102	-21	44	-2	9	-1.5	30.8	46.5	96	3	-51	11	6	-19	77	75	86	100	101	101	GI50 (HCT-116): 0.0501 µM; TGI (HCT-116): 1.03 µM; CC50 (HCT-116): > 100 µM; GI50 (SF-539): 0.127 µM; CC50 (SF-539): > 100 µM; GI50 (OVCAR-3): 0.03 µM; CC50 (OVCAR-3): > 100 µM; growth at 0.01 µM [8]: 58%; growth at 0.1 µM (CCRF-CEM): 11%; growth at 0.1 µM (EKVX [9]): 14%; GI50 (ACHN): 0.068 µM; LC50 (concentration giving 50% net cell kill) (ACHN): > 100 µM; TGI (ACHN): > 100 µM; growth at 10 µM (SR): -6.91%; growth at 1 µM (A498): 17%; growth at 10 µM (HT-29 [10]): -33.3%
COc1cc(C)cc(-c2nn(CC#N)cc2-c2ccc(-c3cccc(C(C)=O)c3)nc2)c1	110	69	81	19	24	18	32	11.6	97	-55	4	4	6	93	97	100	94	95	91	94	GI50 (HCT-116): 2.33 µM; TGI (HCT-116): 10.6 µM; CC50 (HCT-116): 87.4 µM; GI50 (SF-539): 1.73 µM; TGI (SF-539): 4.65 µM; CC50 (SF-539): > 100 µM; GI50 (OVCAR-3): 1.34 µM; TGI (OVCAR-3): 3.3 µM; CC50 (OVCAR-3): 8.13 µM; growth at 0.01 µM [8]: 100%; growth at 0.1 µM (CCRF-CEM): 77%; growth at 0.1 µM (EKVX [9]): 89%; GI50 (ACHN): 4.19 µM; LC50 (concentration giving 50% net cell kill) (ACHN): > 100 µM; TGI (ACHN): > 100 µM; growth at 10 µM (SR): 18.4%; growth at 1 µM (A498): -21%; growth at 10 µM (HT-29 [10]): 3.66%
